Assays:
Format in all cases: functional
KM12 [1] = assay: Cytotoxicity against human KM12 cells assessed as cell growth at 0.1 uM incubated for 48 hrs by sulforhodamine B assay relative to control; conditions: KM12, 48 h, read-out: Activity
COLO 205 = assay: Cytotoxicity against human COLO205 cells assessed as cell growth at 0.1 uM incubated for 48 hrs by sulforhodamine B assay relative to control; conditions: COLO 205, 48 h, read-out: Activity
SF-268 = assay: Cytotoxicity against human SF268 cells incubated for 48 hrs by sulforhodamine B assay; conditions: SF-268, 48 h
HOP-62 = assay: Cytotoxicity against human HOP62 cells assessed as cell growth at 0.1 uM incubated for 48 hrs by sulforhodamine B assay relative to control; conditions: HOP-62, 48 h, read-out: Activity
UACC-62 = assay: Cytotoxicity against human UACC62 cells assessed as cell growth at 0.01 uM incubated for 48 hrs by sulforhodamine B assay relative to control; conditions: UACC-62, 48 h, read-out: Activity
SK-MEL-28 = assay: Cytotoxicity against human SK-MEL-28 cells assessed as cell growth at 0.1 uM incubated for 48 hrs by sulforhodamine B assay relative to control; conditions: SK-MEL-28, 48 h, read-out: Activity
HCC 2998 = assay: Cytotoxicity against human HCC2998 cells incubated for 48 hrs by sulforhodamine B assay; conditions: HCC 2998, 48 h
MDA-MB-468 [2] = assay: Cytotoxicity against human MDA-MB-468 cells assessed as cell growth at 0.01 uM incubated for 48 hrs by sulforhodamine B assay relative to control; conditions: MDA-MB-468, 48 h, read-out: Activity
SR = assay: Cytotoxicity against human SR cells assessed as cell growth at 1 uM incubated for 48 hrs by sulforhodamine B assay relative to control; conditions: read-out: Activity
SW-620 [3] = assay: Cytotoxicity against human SW620 cells assessed as cell growth at 100 uM incubated for 48 hrs by sulforhodamine B assay relative to control; conditions: SW-620, 48 h, read-out: Activity
UO-31 = assay: Cytotoxicity against human UO31 cells assessed as cell growth at 100 uM incubated for 48 hrs by sulforhodamine B assay relative to control; conditions: UO-31, 48 h, read-out: Activity
SW-620 [4] = assay: Cytotoxicity against human SW620 cells assessed as cell growth at 10 uM incubated for 48 hrs by sulforhodamine B assay relative to control; conditions: SW-620, 48 h, read-out: Activity
OVCAR-5 = assay: Cytotoxicity against human OVCAR5 cells assessed as cell growth at 0.1 uM incubated for 48 hrs by sulforhodamine B assay relative to control; conditions: OVCAR-5, 48 h, read-out: Activity
K562 [5] = assay: Cytotoxicity against human K562 cells assessed as cell growth at 1 uM incubated for 48 hrs by sulforhodamine B assay relative to control; conditions: K562, 48 h, read-out: Activity
MDA-MB-231 = assay: Cytotoxicity against human MDA-MB-231 cells incubated for 48 hrs by sulforhodamine B assay; conditions: MDA-MB-231, 48 h
A498 = assay: Cytotoxicity against human A498 cells incubated for 48 hrs by sulforhodamine B assay; conditions: A498, 48 h
K562 [6] = assay: Cytotoxicity against human K562 cells assessed as cell growth at 0.01 uM incubated for 48 hrs by sulforhodamine B assay relative to control; conditions: K562, 48 h, read-out: Activity
MDA-MB-468 [7] = assay: Cytotoxicity against human MDA-MB-468 cells incubated for 48 hrs by sulforhodamine B assay; conditions: MDA-MB-468, 48 h
Paracentrotus lividus = assay: Antimitotic activity against Paracentrotus lividus embryo assessed as cleavage alteration measured at 2.5 hrs post fertilization by light microscopy
How it was run: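 Sea urchin eggs were fertilized with diluted sperm and cultured at room temperature in filtered seawater with paddle agitation (60 rpm), at up to 2000 embryos/mL. The effective threshold concentration causing cleavage alteration, death before hatching or full mitotic arrest was scored in duplicate.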

BT-549 = assay: Cytotoxicity against human BT549 cells assessed as cell growth at 0.1 uM incubated for 48 hrs by sulforhodamine B assay relative to control; conditions: BT-549, 48 h, read-out: Activity
KM12 [8] = assay: Cytotoxicity against human KM12 cells assessed as cell growth at 1 uM incubated for 48 hrs by sulforhodamine B assay relative to control; conditions: KM12, 48 h, read-out: Activity
HOP-92 = assay: Cytotoxicity against human HOP92 cells incubated for 48 hrs by sulforhodamine B assay; conditions: HOP-92, 48 h
IGROV-1 = assay: Cytotoxicity against human IGROV1 cells assessed as cell growth at 1 uM incubated for 48 hrs by sulforhodamine B assay relative to control; conditions: IGROV-1, 48 h, read-out: Activity
HCT-15 = assay: Cytotoxicity against human HCT15 cells assessed as cell growth at 10 uM incubated for 48 hrs by sulforhodamine B assay relative to control; conditions: HCT-15, 48 h, read-out: Activity
SK-OV-3 = assay: Cytotoxicity against human SKOV3 cells assessed as cell growth at 100 uM incubated for 48 hrs by sulforhodamine B assay relative to control; conditions: SK-OV-3, 48 h, read-out: Activity
SNB-19 = assay: Cytotoxicity against human SNB19 cells assessed as cell growth at 1 uM incubated for 48 hrs by sulforhodamine B assay relative to control; conditions: SNB-19, 48 h, read-out: Activity
MDA-MB-435 = assay: Cytotoxicity against human MDA-MB-435 cells assessed as cell growth at 10 uM incubated for 48 hrs by sulforhodamine B assay relative to control; conditions: MDA-MB-435, 48 h, read-out: Activity
T47D = assay: Cytotoxicity against human T47D cells assessed as cell growth at 0.1 uM incubated for 48 hrs by sulforhodamine B assay relative to control; conditions: read-out: Activity
NCI-H23 = assay: Cytotoxicity against human NCI-H23 cells assessed as cell growth at 1 uM incubated for 48 hrs by sulforhodamine B assay relative to control; conditions: NCI-H23, 48 h, read-out: Activity
[9] = read-out: LC50 (the source's name)
[10] = read-out: pLC50 (the source's name) (converted)

Which results are given for `COc1ccc(-c2nocc2-c2cc(OC)c(OC)c(OC)c2)cc1`?
growth at 0.1 µM (KM12 [1]): 26%; growth at 0.1 µM (COLO 205): 37%; GI50 (SF-268; read-out: GI50): 549 nM; LC50 (SF-268; read-out: LC50): > 100 µM; TGI (SF-268; read-out: TGI): > 100 µM; GI50 (SF-268; read-out: pGI50 (converted)): 550 nM; LC50 (SF-268; read-out: pLC50 (converted)): > 100 µM; TGI (SF-268; read-out: pTGI): > 100 µM; growth at 0.1 µM (HOP-62): 58%; growth at 0.01 µM (UACC-62): 90%; growth at 0.1 µM (SK-MEL-28): 61%; GI50 (HCC 2998; read-out: GI50): 347 nM; CC50 (HCC 2998; [9]): > 100 µM; TGI (HCC 2998; read-out: TGI): 22.2 µM; GI50 (HCC 2998; read-out: pGI50 (converted)): 347 nM; CC50 (HCC 2998; [10]): > 100 µM; TGI (HCC 2998; read-out: pTGI (converted)): 22.4 µM; growth at 0.01 µM (MDA-MB-468 [2]): 94%; growth at 1 µM (SR): 30%; growth at 100 µM (SW-620 [3]): 7%; growth at 100 µM (UO-31): -27%; growth at 10 µM (SW-620 [4]): 19%; growth at 0.1 µM (OVCAR-5): 86%; growth at 1 µM (K562 [5]): 14%; GI50 (MDA-MB-231; read-out: GI50): 450 nM; CC50 (MDA-MB-231; [9]): > 100 µM; TGI (MDA-MB-231; read-out: TGI): 34.2 µM; GI50 (MDA-MB-231; read-out: pGI50 (converted)): 447 nM; CC50 (MDA-MB-231; [10]): > 100 µM; TGI (MDA-MB-231; read-out: pTGI (converted)): 33.9 µM; GI50 (A498; read-out: GI50): 33.6 nM; LC50 (A498; read-out: LC50): > 100 µM; TGI (A498; read-out: TGI): 816 nM; GI50 (A498; read-out: pGI50 (converted)): 33.9 nM; LC50 (A498; read-out: pLC50 (converted)): > 100 µM; TGI (A498; read-out: pTGI (converted)): 813 nM; growth at 0.01 µM (K562 [6]): 103%; GI50 (MDA-MB-468 [7]; read-out: GI50): 123 nM; LC50 (MDA-MB-468 [7]; read-out: LC50): > 100 µM; TGI (MDA-MB-468 [7]; read-out: TGI): 13.8 µM; GI50 (MDA-MB-468 [7]; read-out: pGI50 (converted)): 123 nM; LC50 (MDA-MB-468 [7]; read-out: pLC50 (converted)): > 100 µM; TGI (MDA-MB-468 [7]; read-out: pTGI (converted)): 13.8 µM; EC (Paracentrotus lividus): 0.01 µM; growth at 0.1 µM (BT-549): 56%; growth at 1 µM (KM12 [8]): 20%; GI50 (HOP-92; read-out: GI50): 678 nM; LC50 (50% lethal concentration) (HOP-92; read-out: LC50): > 100 µM; TGI (HOP-92; read-out: TGI): 50.2 µM; GI50 (HOP-92; read-out: pGI50 (converted)): 676 nM; LC50 (50% lethal concentration) (HOP-92; read-out: pLC50 (converted)): > 100 µM; TGI (HOP-92; read-out: pTGI (converted)): 50.1 µM; growth at 1 µM (IGROV-1): 47%; growth at 10 µM (HCT-15): 11%; growth at 100 µM (SK-OV-3): 5%; growth at 1 µM (SNB-19): 36%; growth at 10 µM (MDA-MB-435): -29%; growth at 0.1 µM (T47D): 43%; growth at 1 µM (NCI-H23): 29%

From ChEMBL document CHEMBL4145521, “Regioselective synthesis of 3,4-diaryl-5-unsubstituted isoxazoles, analogues of natural cytostatic combretastatin A4” (Eur J Med Chem, 2018)
